Measurements published in ChEMBL document CHEMBL1125300, “Synthesis and biological activity of trans(+-)-N-methyl-2-(3-pyridyl)-2-tetrahydrothiopyrancarbothioamide 1-oxide (RP 49356) and analogues: a new class of potassium channel opener” (1992).

Tests used:
[1] = species: Rattus norvegicus; test: In vitro inhibitory concentration producing 90% reduction in maximum contraction produced by KCl (20 mmol) in isolated aorta of rat.; type: functional
How it was run: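 Isolated aortic tissue recorded isometrically via force-displacement transducers; equilibrated 90 min at 2 g resting tension, contracted with 20 mmol KCl, then cumulative concentration-response relaxation, each concentration added once the prior maximal effect developed. Glibenclamide 5 μM tested for reversal of relaxation. Drugs dissolved in DMSO. Mean EC90 ± SEM, number of experiments given.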

[2] = tested on: Rattus norvegicus; test: The compound was evaluated for hypotensive activity in anaesthetized Sprague Dawley rats on intravenous administration; type: functional
How it was run: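 Male Sprague Dawley rats (280–350 g), pentobarbitone 60 mg/kg ip, ventilated; carotid blood pressure recorded. 15-min iv infusion via jugular vein, one per rat, vehicle PEG 200 with 0.01 N HCl diluted 1:10 in saline. Max MBP change over ≥30 min; two or more doses in 3–4 rats; dose giving 30 mmHg fall by linear regression vs log dose.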

SMILES | IC90 ([1]; Rattus norvegicus, Aorta) [µM] | IC90 [1] [µM] | ED30 [2] [mg/kg]
C/N=C(\S)C1(c2cccnc2)CCCC1 | 30 | – | –
C/N=C(/S)[C@]1(c2cccnc2)CCCCS1(=O)=O | > 30 | – | –
C/N=C(\S)[C@]1(c2cccnc2)CCCO1 | > 30 | – | –
C/N=C(\S)C1(c2cccnc2)CCCCC1 | 3 | – | –
C/N=C(\S)C1(c2cccnc2)SCCCS1 | > 30 | – | –
C/N=C(\S)[C@]1(c2cccnc2)CCCS1 | > 30 | – | –
CNC(=S)[C@]1(c2cccnc2)CCCC[S@+]1[O-] | > 30 | – | –
C/N=C(\S)[C@]1(c2cccnc2)OCCCS1 | > 30 | – | –
C/N=C(\S)[C@]1(c2ccncc2)CCCC[S+]1[O-] (some centres not stated) | 25 | – | –
COC(=O)CC/N=C(\S)[C@]1(c2cccnc2)CCCC[S+]1[O-] (some centres not stated) | > 30 | – | –
CNC(=O)[C@]1(c2cccnc2)CCCC[S+]1[O-] (some centres not stated) | > 30 | – | –
[O-][S+]1CCCC[C@]1(CO)c1cccnc1 (some centres not stated) | > 30 | – | –
C/N=C(\S)[C@]1(c2nc3ccccc3s2)CCCC[S+]1[O-] (some centres not stated) | 29 | – | –
C/N=C(\S)[C@]1(c2ccccc2)CCCC[S+]1[O-] (some centres not stated) | 9.5 | – | –
C/N=C(\S)[C@]1(c2ccc3ccccc3c2)CCCC[S+]1[O-] (some centres not stated) | 2 | – | –
C/N=C(\S)[C@]1(c2cnc(-c3ccccc3)s2)CCCC[S+]1[O-] (some centres not stated) | 4 | – | –
C/N=C(\S)[C@]1(c2ccc(Cl)cc2)CCCC[S+]1[O-] (some centres not stated) | 2.8 | – | –
C/N=C(\S)[C@]1(c2ccc(-c3ccccc3)cc2)CCCC[S+]1[O-] (some centres not stated) | 12 | – | –
[O-][S+]1CCCC[C@]1(CS)c1cccnc1 (some centres not stated) | > 30 | – | –
CCC/N=C(\S)[C@]1(c2cccnc2)CCCC[S+]1[O-] (some centres not stated) | 0.6 | – | –
[O-][S+]1CCCC[C@]1(/C(S)=N/c1ccccc1)c1cccnc1 (some centres not stated) | > 30 | – | –
C/N=C(\S)[C@]1(c2cccc(C#N)c2)CCCC[S+]1[O-] (some centres not stated) | 1.6 | – | 0.63
C/N=C(/S)[C@]1(c2cccnc2)CCCC[S@@+]1[O-] (stereo in doubt; 8c) [APRIKALIM] | – | > 30 | –
CC1(C)Oc2ccc(C#N)cc2C(N2CCCC2=O)C1O (configuration not stated) [CROMAKALIM] | 0.2 | – | 0.06

Further lines, with some results ahead:

IC90 ([1]; Rattus norvegicus, Aorta) [µM] | IC90 [1] [µM] | SMILES | ED30 [2] [mg/kg]
> 30 | – | C/N=C(\S)[C@]1(c2cccnc2)CCCCS1 | 1.5
7 | – | C/N=C(\S)[C@]1(c2cccc(F)c2)CCCC[S+]1[O-] (some centres not stated) | –
> 30 | – | COC(=N)[C@]1(c2cccnc2)CCCC[S+]1[O-] (some centres not stated) | –
> 30 | – | N#C[C@]1(c2cccnc2)CCCC[S+]1[O-] (some centres not stated) | –
0.8 | – | C/N=C(\S)[C@]1(c2cccc(C(F)(F)F)c2)CCCC[S+]1[O-] (some centres not stated) | –
0.4 | – | C/N=C(\S)[C@]1(c2cc(Cl)cc(Cl)c2)CCCC[S+]1[O-] (some centres not stated) | –
0.3 | – | C/N=C(\S)[C@]1(c2ccc(Cl)c(Cl)c2)CCCC[S+]1[O-] (some centres not stated) | 1.28
8 | – | CCCC/N=C(\S)[C@]1(c2cccnc2)CCCC[S+]1[O-] (some centres not stated) | 1.5
0.3 | – | CC/N=C(\S)[C@]1(c2cccnc2)CCCC[S+]1[O-] (some centres not stated) | 0.15
12 | – | C/N=C(\S)[C@]1(c2cccc(C(N)=O)c2)CCCC[S+]1[O-] (some centres not stated) | –
> 30 | – | C/N=C(\SC)[C@]1(c2cccnc2)CCCC[S+]1[O-] (some centres not stated) | –
7 | – | C/N=C(\S)[C@]1(c2ccns2)CCCC[S+]1[O-] (some centres not stated) | –
> 30 | – | O=C(O)CC/N=C(\S)[C@]1(c2cccnc2)CCCC[S+]1[O-] (some centres not stated) | –
0.3 | – | C/N=C(\S)[C@]1(c2ccc(Cl)nc2)CCCC[S+]1[O-] (some centres not stated) | –
> 30 | – | C/N=C(\S)[C@]1(c2ccccn2)CCCC[S+]1[O-] (some centres not stated) | –
> 30 | – | N/N=C(\S)[C@]1(c2cccnc2)CCCC[S+]1[O-] (some centres not stated) | –
10 | – | CC(C)/N=C(\S)[C@]1(c2cccnc2)CCCC[S+]1[O-] (some centres not stated) | –
> 30 | – | C/N=C(\S)[C@]1(c2cccc(C(=O)O)c2)CCCC[S+]1[O-] (some centres not stated) | –
0.06 | – | C/N=C(\S)[C@]1(c2cnc3ccccc3c2)CCCC[S+]1[O-] (some centres not stated) | 0.04
– | 0.7 | C/N=C(/S)[C@]1(c2cccnc2)CCCC[S@@+]1[O-] (stereo in doubt; 8a) [APRIKALIM] | –
– | 0.4 | C/N=C(/S)[C@]1(c2cccnc2)CCCC[S@@+]1[O-] (stereo in doubt; 8b) [APRIKALIM] | –
